Reference: ChEMBL document CHEMBL3259739, “Synthesis and structure-activity relationship of trisubstituted thiazoles as Cdc7 kinase inhibitors” (Eur J Med Chem, 2014)
Activity calls are given as the source filed them. No cut-off for these calls is given here.

Tests used:
[1] = molecular target: T1, CDC7/DBF4 (Cell division cycle 7-related protein kinase/Activator of S phase kinase) (Homo sapiens, UniProt O00311); assay: Inhibition of Cdc7/Dbf4 (unknown origin) using 1.5 uM of ATP as substrate by AlphaScreen assay; type: protein-complex assay
T1 sequence (Q9UBU7 whole entry): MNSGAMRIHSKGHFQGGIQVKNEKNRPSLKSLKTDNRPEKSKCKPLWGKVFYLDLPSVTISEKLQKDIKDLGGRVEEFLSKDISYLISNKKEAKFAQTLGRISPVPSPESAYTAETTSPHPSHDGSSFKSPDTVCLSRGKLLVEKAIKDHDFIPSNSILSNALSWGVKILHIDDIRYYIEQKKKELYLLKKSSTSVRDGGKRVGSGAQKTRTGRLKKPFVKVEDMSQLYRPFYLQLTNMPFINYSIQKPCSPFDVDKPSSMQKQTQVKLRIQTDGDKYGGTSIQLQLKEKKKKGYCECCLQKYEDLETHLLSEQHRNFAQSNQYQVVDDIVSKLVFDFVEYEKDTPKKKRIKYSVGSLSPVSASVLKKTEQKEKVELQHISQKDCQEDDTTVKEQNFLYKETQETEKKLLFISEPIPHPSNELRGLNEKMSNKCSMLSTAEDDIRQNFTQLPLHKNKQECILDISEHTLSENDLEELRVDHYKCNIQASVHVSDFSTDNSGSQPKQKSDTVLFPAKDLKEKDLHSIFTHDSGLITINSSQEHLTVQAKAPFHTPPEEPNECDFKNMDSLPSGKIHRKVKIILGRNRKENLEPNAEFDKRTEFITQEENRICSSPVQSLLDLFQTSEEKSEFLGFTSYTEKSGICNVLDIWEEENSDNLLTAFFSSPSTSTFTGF
T1 sequence (O00311 whole entry): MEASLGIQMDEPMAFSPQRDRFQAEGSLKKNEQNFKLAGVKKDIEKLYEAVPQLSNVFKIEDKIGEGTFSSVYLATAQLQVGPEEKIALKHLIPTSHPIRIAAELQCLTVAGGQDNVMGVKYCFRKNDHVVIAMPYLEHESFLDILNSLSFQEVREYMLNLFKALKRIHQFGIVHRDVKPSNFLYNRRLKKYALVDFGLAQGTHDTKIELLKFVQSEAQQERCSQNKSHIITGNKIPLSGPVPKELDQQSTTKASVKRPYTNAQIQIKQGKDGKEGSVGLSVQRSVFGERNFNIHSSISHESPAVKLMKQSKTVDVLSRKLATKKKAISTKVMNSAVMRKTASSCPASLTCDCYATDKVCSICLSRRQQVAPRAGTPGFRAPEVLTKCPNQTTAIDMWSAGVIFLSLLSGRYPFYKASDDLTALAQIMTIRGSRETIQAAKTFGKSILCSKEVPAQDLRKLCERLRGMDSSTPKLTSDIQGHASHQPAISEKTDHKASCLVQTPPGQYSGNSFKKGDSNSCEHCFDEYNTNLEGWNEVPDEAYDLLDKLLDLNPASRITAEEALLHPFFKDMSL
In short: (§1)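 Mechanism-of-action AlphaScreen run with 6 nM Cdc7/Dbf4 and 10 nM biotinylated MCM2 substrate. […] Reaction time was 2 h. Phospho-Ser53 MCM2 was read by antibody-bound acceptor beads with streptavidin donor beads. Rates and Ki were fitted to a competitive inhibition model.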

[2] = molecular target: T1, CDC7/DBF4 (Cell division cycle 7-related protein kinase/Activator of S phase kinase); assay: Inhibition of Cdc7/Dbf4 (unknown origin) using 0.375 uM of ATP as substrate by AlphaScreen assay; type: protein-complex assay; in short: as §1
[3] = molecular target: T1, CDC7/DBF4 (Cell division cycle 7-related protein kinase/Activator of S phase kinase); assay: Inhibition of Cdc7/Dbf4 (unknown origin) using 0.667 uM of ATP as substrate by AlphaScreen assay; type: protein-complex assay
[4] = molecular target: T1, CDC7/DBF4 (Cell division cycle 7-related protein kinase/Activator of S phase kinase); assay: Inhibition of Cdc7/Dbf4 (unknown origin) using 6 uM of ATP as substrate by AlphaScreen assay; type: protein-complex assay
Mus musculus [5] = assay: Inhibition of Cdc7/Dbf4 in NCR nude mouse xenografted with human HCT116 cells assessed as reduction of phosphorylated MCM2 level in tumor at 50 mg/kg, iv after 16 hrs; type: functional, organism-based; set-up: dose 50 mg/kg; details: HCT-116
In short: (§2)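 Female athymic NCR/nu mice, 4–6 weeks old, bearing subcutaneous HCT-116 xenografts (5 × 10^6 cells in Matrigel) grown to about 250 mm3. Single iv dose formulated in 20% HPbCD, 1% HPMC, 1% PluronicF68, pH7 at 10 mg/ml; three mice per group. Tumors were homogenized in Tris lysis buffer with protease and phosphatase inhibitors. MSD capture with total MCM2 antibody, then phospho-Ser53 or total MCM2 detection by chemiluminescence; inhibition taken from the phospho/total ratio.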

[6] = molecular target: T1, CDC7/DBF4 (Cell division cycle 7-related protein kinase/Activator of S phase kinase); assay: Inhibition of Cdc7/Dbf4 (unknown origin) using 0.111 uM of ATP as substrate by AlphaScreen assay; type: protein-complex assay
[7] = molecular target: T1, CDC7/DBF4 (Cell division cycle 7-related protein kinase/Activator of S phase kinase); assay: Inhibition of Cdc7/Dbf4 (unknown origin) using 0.333 uM of ATP as substrate by AlphaScreen assay; type: protein-complex assay
[8] = molecular target: T1, CDC7/DBF4 (Cell division cycle 7-related protein kinase/Activator of S phase kinase); assay: Inhibition of Cdc7/Dbf4 (unknown origin) using 1 uM of ATP as substrate by AlphaScreen assay; type: protein-complex assay
[9] = Oral bioavailability in Sprague-Dawley rat at 5 mg/kg; type: ADME, organism-based; details: in vivo
In short: (§3)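 Male Sprague-Dawley rats given 5 mg/kg orally in 2% HPMC, 1% Tween80, pH2 (an iv arm received 2 mg/kg in DMSO). Plasma was sampled from 0.25 to 24 h and analyzed by LC/MS.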

[10] = Terminal half life in Sprague-Dawley rat at 5 mg/kg, po; type: ADME, organism-based; set-up: dose 5 mg/kg, route oral; details: in vivo, read-out: beta t1/2 (converted); in short: as §3
Mus musculus [11] = assay: Inhibition of Cdc7/Dbf4 in NCR nude mouse xenografted with human HCT116 cells assessed as reduction of phosphorylated MCM2 level in tumor at 150 mg/kg, iv after 3 hrs; type: functional; details: HCT-116, 3 h; in short: as §2
[12] = Clearance in Sprague-Dawley rat at 2 mg/kg, iv; type: ADME, organism-based; set-up: dose 2 mg/kg, route intravenous; details: in vivo

IC50 [1]	IC50 [2]	Compound	IC50 [3]	IC50 [4]	inhibition (Mus musculus [5])	IC50 [6]	IC50 [7]	IC50 [8]	bioavailability [9]	half-life [10]	inhibition in vivo at 150 mg/kg (Mus musculus [11])	clearance [12]
318 nM	546 nM	CCOC(=O)c1sc(-c2ccncc2)nc1O	–	–	–	–	–	–	–	–	–	–
–	–	NC(=O)c1sc(-c2ccnc(N)n2)nc1-c1ccc(Cl)cc1Cl	14 nM	13 nM	inactive	29 nM	20 nM	10 nM	6.58%	3.73 h	38%	64.8 mL/min/kg
